Reference: ChEMBL document CHEMBL1811899, “Synthesis and evaluation of novel 2-butyl-4-chloro-1-methylimidazole embedded chalcones and pyrazoles as angiotensin converting enzyme (ACE) inhibitors” (Bioorg Med Chem, 2011)
pIC50: −log10 of the molar value. Calls of active or inactive are those of the source. The calls are words filed in the database; no cut-off is given here.

Key:
[1] = molecular target: T1, Angiotensin-converting enzyme (Oryctolagus cuniculus, UniProt P12822); experiment: (§1) Inhibition of rabbit lung ACE assessed as reduction in hippuryl-histidyl-leucine substrate by colorimetric assay
T1 sequence (P12822 whole entry): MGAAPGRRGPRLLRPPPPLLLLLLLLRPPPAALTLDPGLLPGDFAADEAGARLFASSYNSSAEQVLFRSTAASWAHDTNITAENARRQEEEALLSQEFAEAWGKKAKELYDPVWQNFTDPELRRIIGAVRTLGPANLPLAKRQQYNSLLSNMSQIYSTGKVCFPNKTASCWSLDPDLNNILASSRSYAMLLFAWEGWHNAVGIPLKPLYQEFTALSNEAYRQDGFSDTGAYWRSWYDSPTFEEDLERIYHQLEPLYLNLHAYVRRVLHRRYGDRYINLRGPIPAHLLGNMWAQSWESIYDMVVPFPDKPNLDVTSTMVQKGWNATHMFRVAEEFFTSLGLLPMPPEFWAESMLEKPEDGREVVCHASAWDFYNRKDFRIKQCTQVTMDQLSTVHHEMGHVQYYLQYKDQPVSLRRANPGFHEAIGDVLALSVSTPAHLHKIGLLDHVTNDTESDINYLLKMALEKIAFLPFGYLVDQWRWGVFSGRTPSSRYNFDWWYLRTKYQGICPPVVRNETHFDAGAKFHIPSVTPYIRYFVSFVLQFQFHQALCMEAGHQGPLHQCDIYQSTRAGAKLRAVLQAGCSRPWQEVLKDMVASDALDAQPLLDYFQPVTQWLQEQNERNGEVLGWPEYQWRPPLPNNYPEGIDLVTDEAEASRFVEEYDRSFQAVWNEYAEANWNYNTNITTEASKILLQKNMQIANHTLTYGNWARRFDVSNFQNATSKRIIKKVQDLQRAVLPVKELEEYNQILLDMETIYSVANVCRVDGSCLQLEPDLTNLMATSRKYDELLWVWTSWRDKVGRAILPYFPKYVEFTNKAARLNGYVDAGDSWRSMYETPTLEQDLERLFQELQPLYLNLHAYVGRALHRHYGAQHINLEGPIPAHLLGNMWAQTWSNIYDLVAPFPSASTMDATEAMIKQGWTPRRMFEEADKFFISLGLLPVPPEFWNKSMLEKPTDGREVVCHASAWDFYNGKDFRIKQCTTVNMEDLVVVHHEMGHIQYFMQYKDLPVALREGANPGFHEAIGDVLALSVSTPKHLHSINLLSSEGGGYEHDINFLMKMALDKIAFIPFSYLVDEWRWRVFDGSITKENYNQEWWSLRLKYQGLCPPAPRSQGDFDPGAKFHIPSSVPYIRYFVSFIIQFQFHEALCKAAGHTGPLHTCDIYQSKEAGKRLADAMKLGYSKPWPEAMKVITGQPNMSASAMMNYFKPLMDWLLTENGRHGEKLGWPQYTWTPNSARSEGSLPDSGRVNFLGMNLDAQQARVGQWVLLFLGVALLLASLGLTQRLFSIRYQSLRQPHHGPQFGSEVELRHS
Outline: (§2)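 ACE came from a rabbit lung homogenate in 0.05 M sodium borate, pH 8.2, 0.3 M NaCl, 0.5% Triton X-100 at 4 °C, centrifuged. Enzyme was preincubated with compound for 10 min at 37 °C, then run for 30 min at 37 °C with 5 mM HHL stock in borate/NaCl buffer. Hippuric acid was derivatised with pyridine and benzenesulfonyl chloride and read at 410 nm. IC50 was taken from % inhibition versus concentration curves; means of three experiments.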

[2] = molecular target: T2, Angiotensin-converting enzyme (Oryctolagus cuniculus) (UniProt P12822); experiment: Inhibition of rabbit lung ACE assessed as reduction in hippuryl-histidyl-leucine substrate at 3 uM by colorimetric assay
T2 sequence (whole entry): T1 sequence (P12822 whole entry)
Outline: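 Rabbit lung homogenised (1 g in 10 mL of 0.05 M sodium borate, pH 8.2, with 0.3 M NaCl and 0.5% Triton X-100, 4 °C) and centrifuged to give the ACE source. Enzyme and test solution preincubated 10 min at 37 °C. The reaction was started with borate/NaCl buffer plus 5 mM HHL stock and run 30 min at 37 °C. Released hippuric acid was reacted with pyridine and benzenesulfonyl chloride, and the yellow product read at 410 nm. Inhibition% = 100 − (T/C)×100.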

[3] = molecular target: T2, Angiotensin-converting enzyme (Oryctolagus cuniculus); experiment: as §1; outline: as §2

pIC50 [1] | inhibition [2] | inhibition [3] | Compound
– | Active | – | CCCCc1nc(Cl)c(/C=C/C(=O)c2cc(OC)c(OC)c(OC)c2)n1C
5.44 | Active | Dose-dependent effect | CCCCc1nc(Cl)c(/C=C/C(=O)c2ccc(Cl)s2)n1C
– | Active | – | CCCCc1nc(Cl)c(/C=C/C(=O)c2ccccc2)n1C
– | Active | – | CCCCc1nc(Cl)c(/C=C/C(=O)c2cccnc2)n1C
2.67 | – | – | CCCCc1nc(Cl)c(C2CC(c3cc(OC)c(OC)c(OC)c3)=NN2C(C)=O)n1C (stereo not given)
3.14 | – | – | O=C(/C=C/c1ccc(O)c(O)c1)c1ccc(O)cc1O [BUTEIN]
2.70 | – | – | CCCCc1nc(Cl)c(C2CC(c3ccc4sc5ccccc5c4c3)=NN2C(C)=O)n1C (stereo not given)
– | Active | – | CCCCc1nc(Cl)c(/C=C/C(=O)c2ccco2)n1C
– | inactive | – | CCCCc1nc(Cl)c(C2CC(c3cccc4ccccc34)=NN2C(C)=O)n1C (stereo not given)
5.57 | – | Dose-dependent effect | CCCCc1nc(Cl)c(/C=C/C(=O)c2ccc3sc4ccccc4c3c2)n1C
– | Active | – | CCCCc1nc(Cl)c(/C=C/C(=O)c2ccc([N+](=O)[O-])cc2)n1C
5.65 | – | Dose-dependent effect | CCCCc1nc(Cl)c(/C=C/C(=O)c2ccc[nH]2)n1C
– | Active | – | CCCCc1nc(Cl)c(/C=C/C(=O)c2ccc(OC)cc2)n1C
2.63 | – | – | CCCCc1nc(Cl)c(C2CC(c3ccco3)=NN2C(C)=O)n1C (stereo not given)
2.74 | – | – | CCCCc1nc(Cl)c(C2CC(c3ccc(Cl)s3)=NN2C(C)=O)n1C (stereo not given)
– | Active | – | CCCCc1nc(Cl)c(/C=C/C(=O)c2ccc(Br)s2)n1C
– | Active | – | CCCCc1nc(Cl)c(/C=C/C(=O)c2ccc3ccccc3c2)n1C
2.65 | – | – | CCCCc1nc(Cl)c(C2CC(c3ccc([N+](=O)[O-])cc3)=NN2C(C)=O)n1C (stereo not given)
– | Active | – | CCCCc1nc(Cl)c(/C=C/C(=O)c2cccs2)n1C
– | Active | – | CCCCc1nc(Cl)c(/C=C/C(=O)c2ccc(C)cc2)n1C
– | Active | – | CCCCc1nc(Cl)c(/C=C/C(=O)c2cccc(Br)n2)n1C
2.63 | – | – | CCCCc1nc(Cl)c(C2CC(c3ccc(OC)cc3)=NN2C(C)=O)n1C (stereo not given)
– | Active | – | CCCCc1nc(Cl)c(/C=C/C(=O)c2cccc3ccccc23)n1C
– | Active | – | CCCCc1nc(Cl)c(/C=C/C(=O)c2ccc3c(c2)c2ccccc2n3C)n1C
– | Active | – | CCCCc1nc(Cl)c(/C=C/C(=O)c2ccc3oc4ccccc4c3c2)n1C

Compound | pIC50 [1] | inhibition [2] | inhibition [3]
O=c1cc(-c2ccc(O)cc2)oc2cc(O)cc(O)c12 [APIGENIN] | 3.55 | – | –
